{"data": "Measurements of several laboratories", "target": "Phosphatidylinositol 4,5-bisphosphate 3-kinase catalytic subunit beta isoform (PIK3CB, Homo sapiens, UniProt P42338)", "note": "Compare with care: the assays were run in different laboratories."}
{"test": "binding, competition with immobilised ligand", "conditions": "1 µM", "remaining binding [%]": 100, "SMILES": "Nc1ncc2c(n1)-c1c([nH]c3ccc(C#CC4CC4)cc13)CCCC2"}
{"test": "cell-free assay, competition with immobilised ligand", "conditions": "1 µM", "remaining binding [%]": 100, "SMILES": "CS(=O)(=O)c1cc(C2(NC(=O)c3cncc4c3cnn4-c3ccc(F)cc3)CC2)ccn1"}
{"test": "binding", "conditions": "1 µM", "remaining binding [%]": 75, "SMILES": "COc1ccnn2ncc(-c3ccnc(N(C)C)n3)c12"}
{"test": "binding, competition with immobilised ligand", "conditions": "1 µM", "remaining binding [%]": 99, "SMILES": "Cc1cnc(Nc2ccc(C(=O)N3CCC(N4CCCC4)CC3)cc2)nc1-c1cc2ccccc2s1"}
{"test": "binding", "conditions": "1 µM", "remaining binding [%]": 65, "SMILES": "C[C@H]1CCN(c2nccc(-c3cnn4ncccc34)n2)C1"}
{"test": "cell-free assay, competition with immobilised ligand", "conditions": "1 µM", "remaining binding [%]": 100, "SMILES": "Cc1cc(NC(=O)c2cccc(S(F)(F)(F)(F)F)c2)cc(-n2ccn3nc(-c4cccnc4)cc23)c1"}
{"test": "cell-free assay, competition with immobilised ligand", "conditions": "5 µM", "remaining binding [%]": 100, "SMILES": "COc1ncc2cc3ccccc3nc2c1C#N"}
{"test": "binding", "conditions": "1 µM", "remaining binding [%]": 100, "SMILES": "CN(c1nccc(-c2cnn3ncccc23)n1)C1CC1"}
{"test": "binding, competition with immobilised ligand", "conditions": "1 µM", "remaining binding [%]": 100, "SMILES": "O=C(NCCCN1CCOCC1)c1ccc(Nc2nccc(-c3cc4ccccc4s3)n2)cc1"}
{"test": "binding, competition with immobilised ligand", "conditions": "1 µM", "remaining binding [%]": 91, "SMILES": "O=C(NCC1CCOCC1)c1n[nH]cc1NC(=O)c1c(F)cccc1F"}
{"test": "binding", "conditions": "1 µM", "remaining binding [%]": 100, "SMILES": "CN(CCCC(F)(F)F)c1nccc(-c2cnn3ncccc23)n1"}
{"test": "binding, competition with immobilised ligand", "conditions": "1 µM", "remaining binding [%]": 100, "SMILES": "COc1cnc(Nc2cccc(S(N)(=O)=O)c2)nc1N1CCN(c2ccccc2)C(=O)C1"}
{"test": "cell-free assay, competition with immobilised ligand", "conditions": "1 µM", "remaining binding [%]": 89, "SMILES": "CNCc1ccccc1-c1csc([C@H](C)Nc2nc(C)nc3cc(OC)c(OC)cc23)c1"}
{"test": "binding", "conditions": "1 µM", "remaining binding [%]": 100, "SMILES": "N[C@H]1CCN(c2nccc(-c3cnn4ncccc34)n2)C1"}
{"test": "cell-free assay, competition with immobilised ligand", "conditions": "1 µM", "remaining binding [%]": 68, "SMILES": "O=C(NCc1ncc(C(F)(F)F)cc1Cl)c1ccc2c(c1)C1(CCS(=O)(=O)CC1)[C@H](C1CC1)N2S(=O)(=O)c1ccc(F)cc1"}
{"test": "binding, competition with immobilised ligand", "conditions": "1 µM", "remaining binding [%]": 0.05, "SMILES": "C=CC(=O)N1CCC(C(=O)NCC(=O)N2CCN(c3nc(-c4cnc(N)nc4C(F)F)nc(N4CCOCC4)n3)CC2)CC1"}
{"test": "cell-free assay, competition with immobilised ligand", "conditions": "1 µM", "remaining binding [%]": 99, "SMILES": "CCC(=N\\O)/C(C)=C/c1ccc(F)cc1"}
{"test": "binding, competition with immobilised ligand", "conditions": "1 µM", "remaining binding [%]": 100, "SMILES": "O=C(c1ccc(Nc2ncc(Cl)c(-c3ccc(Cl)s3)n2)cc1)N1CCC(N2CCCC2)CC1"}
{"test": "cell-free assay, competition with immobilised ligand", "conditions": "1 µM", "remaining binding [%]": 100, "SMILES": "COc1cc(-c2cn(C3CCc4ccccc4N(CC(F)(F)F)C3=O)nn2)ccc1-n1ccc(C)n1 (centres unmarked)"}
{"test": "binding", "conditions": "1 µM", "remaining binding [%]": 100, "SMILES": "CC1CCCN1c1nccc(-c2cnn3ncccc23)n1 (centres unmarked)"}
